Molecules are shown by their SMILES. The source made the active and inactive calls. The calls are words filed in the database; no cut-off is given here.

Usually IC50 stands for the point on the concentration scale where inhibition reaches its midpoint. A high value points to weaker potency in that assay. By ΔTm is commonly meant the shift of the melting midpoint relative to a reference. By Tm is commonly meant the temperature at the midpoint of the melting transition.

For one series, the system named is K562. The series can be described thus: Cytotoxicity against human K562 cells after 48 hrs by MTT assay. To be noted: for IC50: K562, 48 h. The series is classed as functional, cell-based. In a few lines: (§1)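 Antiproliferative screen in human tumour lines; IC50 values derived, with cisplatin as positive control.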
(Tetrazolium dyes change colour on reduction, which living cells bring about.)

In another series the test system is MCF7. The series can be described thus: Cytotoxicity against human MCF7 cells after 48 hrs by MTT assay. The settings on record: for IC50: MCF7, 48 h. It counts as functional, cell-based. The procedure, abridged: as §1
The subject of a further series is HeLa. The series can be described thus: Cytotoxicity against human HeLa cells after 48 hrs by MTT assay. The series is classed as functional, cell-based. The procedure, abridged: as §1
In a further series the test system is A549. The series can be described thus: Cytotoxicity against human A549 cells after 48 hrs by MTT assay. To be noted: A549, 48 h. The series is classed as functional, cell-based. The procedure, abridged:
as §1

The nature of series [1]: Cytotoxicity against mouse skull osteoblasts at 10 uM after 48 hrs by MTT assay relative to control. It counts as cell-based. The settings on record: osteoblast. The procedure, abridged:
(§2)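 Primary osteoblasts were isolated from newborn mouse skull and exposed to compounds at five concentrations for 48 h. Induced cell death was measured by MTT assay and expressed as % cytotoxicity.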

The test system of series [2] is DNA. The series can be described thus: Binding affinity to calf thymus DNA assessed as hyperchromicity at 10 uM after 10 mins by UV-vis spectrophotometric analysis. To be noted: Bos taurus. The series is classed as nucleic-acid assay. The procedure, abridged:
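UV–vis absorption titration: 1.0 × 10^-5 M compound in 10 mM phosphate buffer pH 7.4 with 50 mM NaCl and 2% DMSO at 25 °C, with increasing Ct-DNA. Spectral changes were followed, and binding was fitted at the absorption maximum.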

For series [3], the system named is DNA. The series can be described thus: Binding affinity to calf thymus DNA assessed as change in melting temperature at 5 uM after 10 mins by thermal denaturation assay. The series is classed as nucleic-acid assay. To be noted: Bos taurus.
The nature of series [4]: Cytotoxicity against mouse skull osteoblasts at 100 uM after 48 hrs by MTT assay relative to control. The series is classed as cell-based. To be noted: osteoblast. The procedure, abridged:
as §2

Series [5] deals with DNA. The series can be described thus: Binding affinity to calf thymus DNA assessed as intercalation at 20 uM after 10 mins measured at 350 to 500 nm wavelength by circular dichroism spectroscopic analysis. It counts as nucleic-acid assay. The settings on record: Bos taurus. The procedure, abridged: (§3)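 Circular dichroism: spectra of Ct-DNA (5.0 × 10^-5 M) recorded with or without compound (2.0 × 10^-5 M). Buffer was 10 mM phosphate pH 7.4 with 50 mM NaCl and 2% DMSO, at 25 °C.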

Series [6] has as its system DNA. The series can be described thus: Binding affinity to calf thymus DNA assessed as increase in intensity of positive band at 20 uM after 10 mins measured at 277 nm wavelength by circular dichroism spectroscopic analysis. The series is classed as nucleic-acid assay. The settings on record: Bos taurus. In a few lines: as §3
(CD spectra are sensitive to the conformation of chiral molecules.)

Series [7] can be described thus: Cytotoxicity against mouse skull osteoblasts at 20 uM after 48 hrs by MTT assay relative to control. It counts as cell-based. The settings on record: osteoblast. In a few lines:
as §2

Series [8] in a line: Cytotoxicity against mouse skull osteoblasts at 40 uM after 48 hrs by MTT assay relative to control. The series is classed as cell-based. To be noted: osteoblast. The procedure, abridged:
as §2

The test system of series [9] is DNA. The series can be described thus: Binding affinity to calf thymus DNA assessed as decrease in intensity of negative band at 20 uM after 10 mins measured at 246 nm wavelength by circular dichroism spectroscopic analysis. It counts as nucleic-acid assay. The settings on record: Bos taurus. In a few lines: as §3
Series [10] has as its system DNA. The series can be described thus: Binding affinity to calf thymus DNA assessed as melting temperature at 5 uM after 10 mins by thermal denaturation assay (reference value: 67 degC). The series is classed as nucleic-acid assay. To be noted: Bos taurus.
Series [11] has as its system DNA. The series can be described thus: Binding affinity to calf thymus DNA after 10 mins by Stern-Volmer plot analysis. The series is classed as nucleic-acid assay. To be noted: Bos taurus. The procedure, abridged: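 Fluorescence titration: 5.0 × 10^-5 M compound in 10 mM phosphate buffer pH 7.4 with 50 mM NaCl and 2% DMSO at 25 °C, Ct-DNA added stepwise. Excitation wavelength set per compound (318–339 nm); excitation and emission slits 10.0 nm; emission read near 455 nm. F/F0 plotted against Ct-DNA concentration and analysed by Stern–Volmer plot.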

A short description of series [12]: Cytotoxicity against mouse skull osteoblasts at 1 uM after 48 hrs by MTT assay relative to control. To be noted: osteoblast. The series is classed as cell-based. The procedure, abridged: as §2

For `CN(C)CCOc1ccc(-c2c(-c3ccc(OCCN(C)C)cc3)c3ccccc3oc2=O)cc1`, the IC50 was 99.6 µM with K562, 71.6 µM with MCF7, above 100 µM with HeLa and above 100 µM with A549.

Consider `CN1CCN(CCOc2ccc(-c3c(-c4ccccc4)c4ccc(OCCN5CCN(C)CC5)cc4oc3=O)cc2)CC1`, for which the Activity was 0.6% in series [1]; 8% in the series with DNA [2]; 31.6% in [4]; 3.2% in series [7]; 14.6% in series [8]; -2.4% in series [12]. Besides, in the series with DNA [3], the ΔTm worked out at 2.2 °C. For the same compound, the IC50 with K562 came to 3.23 µM; with MCF7, 3.47 µM; in the series with HeLa, 3.68 µM; with A549, 4.7 µM. In addition, the result in the series on DNA [5], with DNA [6] and in the series with DNA [9] was Active. In addition, the Tm in the series on DNA [10] amounted to 69.2 °C. This compound also yielded a Kb with DNA [11] of 5.2 ×10³ /M.

With `CCN(CC)CCOc1ccc(-c2c(-c3ccc(OCCN(CC)CC)cc3)c3ccccc3oc2=O)cc1`, the Activity in the series with DNA [2] was determined as 17%. The ΔTm in the series with DNA [3] came out at 4.5 °C. Also, the IC50 in the series on K562 is 56.2 µM; with MCF7 it was 50.1 µM; in the series on HeLa, 45.2 µM; with A549 it was 46.3 µM. The outcome in the series on DNA [5], in the series on DNA [6] and with DNA [9] was Active. In the series with DNA [10], the Tm is 71.5 °C. Besides, in the series on DNA [11], the Kb came out at 1 ×10⁴ /M.

Consider `CN1CCN(CCOc2ccc(-c3c(-c4ccc(OCCN5CCN(C)CC5)cc4)c4ccccc4oc3=O)cc2)CC1`, for which the Activity in the series with DNA [2] turned out to be 17%. Also, the ΔTm in the series with DNA [3] was found to be 4 °C. The IC50 worked out at 53.2 µM in the series on K562, 78.3 µM with MCF7, 60.5 µM in the series with HeLa and 55.6 µM with A549. The outcome in the series on DNA [5], in the series with DNA [6] and in the series on DNA [9] was Active. For the same compound, in the series with DNA [10], the Tm turned out to be 71 °C. Also, the Kb in the series on DNA [11] came to 1.4 ×10⁴ /M.

Take `O=c1oc2cc(OCCN3CCCCC3)ccc2c(-c2ccccc2)c1-c1ccc(OCCN2CCCCC2)cc1`: the Activity in series [1] is 3.7%; in the series with DNA [2], 6%; in series [4], 33.4%; in series [7] it was 4.9%; in series [8] it was 18.6%; in series [12] it was -6.5%. For the same compound, in the series on DNA [3], the thermal shift (ΔTm) turned out to be 1.2 °C. Besides, the half-maximal inhibitory concentration (IC50) in the series on K562 was 4.9 µM; in the series on MCF7 it was 6.53 µM; in the series with HeLa, 5.08 µM; in the series on A549, 5.21 µM. Also, the result with DNA [5], in the series on DNA [6] and in the series on DNA [9] was Active. Further, the Tm in the series on DNA [10] was 68.2 °C. Also, the Kb in the series on DNA [11] came out at 7 ×10³ /M.

Turning to `O=c1oc2cc(OCCN3CCOCC3)ccc2c(-c2ccccc2)c1-c1ccc(OCCN2CCOCC2)cc1`, the IC50 in the series on K562, with MCF7, in the series on HeLa and in the series on A549 was above 100 µM each time.

Take `O=c1oc2ccccc2c(-c2ccc(OCCN3CCOCC3)cc2)c1-c1ccc(OCCN2CCOCC2)cc1`: the IC50 in the series with K562, with MCF7, with HeLa and in the series on A549 was above 100 µM in each case.

In the case of `O=c1oc2ccccc2c(-c2ccc(OCCN3CCCCC3)cc2)c1-c1ccc(OCCN2CCCCC2)cc1`, the Activity in [1] was 1.6%; in the series on DNA [2] it was 16%; in [4], 40.3%; in [7], 10.6%; in series [8] it was 22.3%; in series [12], -3.2%. In addition, the ΔTm with DNA [3] turned out to be 3 °C. Further, the IC50 in the series on K562 is 5.44 µM; in the series with MCF7, 4.29 µM; in the series on HeLa, 4.36 µM; with A549 it was 7.28 µM. Moreover, the result in the series on DNA [5], with DNA [6] and with DNA [9] was Active. In addition, in the series with DNA [10], the midpoint of thermal melting (Tm) is 70 °C. The Kb with DNA [11] came to 1.2 ×10⁴ /M.

Regarding `CN(C)CCOc1ccc(-c2c(-c3ccccc3)c3ccc(OCCN(C)C)cc3oc2=O)cc1`, the Activity in [1] was -0.2%; in series [4], 31.5%; in [7], 4.3%; in [8], 13.8%; in series [12], -0.6%. Besides, the IC50 in the series with K562 turned out to be 7.19 µM; in the series with MCF7 it was 6.99 µM; in the series on HeLa it was 8.49 µM; in the series with A549, 9.13 µM.

Regarding `O=c1oc2ccccc2c(-c2ccc(O)cc2)c1-c1ccc(O)cc1`, the outcome in the series on K562 and in the series with MCF7 was inactive.

`O=c1oc2cc(OCCN3CCCC3)ccc2c(-c2ccccc2)c1-c1ccc(OCCN2CCCC2)cc1`: the Activity is reported as -5.6% in series [1]; 32.8% in series [4]; 5.2% in series [7]; 16.4% in [8]; -2.5% in [12]. Besides, the IC50 in the series with K562 is 5.46 µM; in the series on MCF7, 6.63 µM; with HeLa, 4.7 µM; with A549, 7.35 µM.

Consider `CCN(CC)CCOc1ccc(-c2c(-c3ccccc3)c3ccc(OCCN(CC)CC)cc3oc2=O)cc1`, for which the Activity was -1.5% in series [1]; 8% in the series with DNA [2]; 31.7% in [4]; 3.7% in series [7]; 15.8% in series [8]; -7.2% in series [12]. Moreover, the ΔTm with DNA [3] was 1.7 °C. Moreover, the 50% inhibitory concentration (IC50) in the series with K562 was determined as 2.73 µM; in the series on MCF7, 5.95 µM; in the series with HeLa, 9.58 µM; with A549, 8.97 µM. Further, the result in the series on DNA [5], in the series with DNA [6] and in the series on DNA [9] was Active. For the same compound, in the series with DNA [10], the Tm amounted to 68.8 °C. This compound gave a Kb with DNA [11] of 6 ×10³ /M.

For the compound `O=c1oc2cc(O)ccc2c(-c2ccccc2)c1-c1ccc(O)cc1`, the result with K562 and in the series on MCF7 was inactive.

In the case of `O=c1oc2ccccc2c(-c2ccc(OCCN3CCCC3)cc2)c1-c1ccc(OCCN2CCCC2)cc1`, the Activity in series [1] is reported as -0.5%; in series [4] it was 39.5%; in series [7], 8.4%; in series [8], 20.4%; in series [12], 0.1%. For the same compound, the IC50 amounted to 7.54 µM with K562, 16.6 µM in the series on MCF7, 8.25 µM in the series on HeLa and 8.79 µM in the series on A549.

The record behind these values is ChEMBL document CHEMBL3112392, “Cytotoxicity and DNA binding property of triphenylethylene-coumarin hybrids with two amino side chains” (Bioorg Med Chem Lett, 2014).
